Data taken from article PMC10448036 (International Journal for Parasitology: Drugs and Drug …, 2023).
Like-named read-outs stand apart in the source and are kept apart here. Marks after values point to notes of the source that are not given here.

Assays:
[1] = Plasma disposition kinetics; assay type: in vivo, lambs; settings: for AUC0-LOQ / AUC0-∞: closantel in plasma, lambs
[2] = most species, ref Zulalian et al., 1994; cited from earlier work
[3] = test system: multiple resistant gastrointestinal nematodes (mainly H. contortus); experiment: Faecal egg count reduction test; assay type: in vivo, lambs; settings: for Nematode egg counts (mean): arithmetic mean; for Efficacy (%) [CI] (FECRT): 95% CI, Coles et al. (1992) formula
[4] = test system: breast cancer resistance protein (BCRP); settings: ref Pérez et al., 2009; cited from earlier work
[5] = test system: Nematodirus spp., Oesphagostomum spp. and Trichuris ovis; experiment: Adult nematode counts at necropsy; assay type: in vivo; settings: 13 days post-treatment, sc and oral, lambs n = 2 per group
Procedure, shortened: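 Naturally parasitized lambs, ranked by epg and split into groups of 10, were dosed on day 0 by individual weight with two test compounds, alone or combined. The first was given at 5 mg/kg sc or 10 mg/kg oral, the second at 0.2 mg/kg sc or oral. An untreated control group was kept. At 13 and 28 days post-treatment, two random animals per group were killed by captive bolt and exsanguinated.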

[6] = Adverse events / tolerability; assay type: in vivo; settings: lambs, sc and oral treatments
Haemoncus spp. = experiment: L3 from pooled faecal cultures, by genus; assay type: in vivo, lambs
[7] = test system: Other genera (Trichostrongylus spp.; Teladorsagia spp. and Oesophagostomum spp.); experiment: L3 from pooled faecal cultures, by genus; assay type: in vivo, lambs
Procedure, shortened: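 Naturally parasitized lambs (groups of 10) were dosed by weight on day 0 with two test compounds, alone or combined: the first at 5 mg/kg sc or 10 mg/kg oral, the second at 0.2 mg/kg sc or oral; untreated controls were kept. Rectal faeces were counted for epg by modified McMaster. Pooled group faecal cultures at days −1, 13, 22 and 28 gave L3 typed to genus. Genus efficacy = 100×(1−T/C) on arithmetic-mean epg partitioned by each genus's L3 proportion.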

P-gp = settings: ref Lespine et al., 2006; cited from earlier work
H. contortus population = settings: SUL experimental farm, ref Castells, personal communication; cited from earlier work
[8] = test system: gastrointestinal nematodes; settings: cattle, ref Leathwick and Miller (2013), cited from earlier work
susceptible H. contortus = settings: single dose, sheep, absence of resistance, cited from earlier work
[9] = ref Hennessy and Ali, 1997; cited from earlier work
plasma proteins = settings: ref Mohammed Ali and Bogan, 1987; Hennessy, 1993; cited from earlier work
[10] = Day 2 post-treatment, oral (CLO 10 mg/kg, MXD 0.2 mg/kg)
[11] = Day 2 post-treatment, subcutaneous (CLO 5 mg/kg, MXD 0.2 mg/kg)
[12] = Day 6 post-treatment, oral (CLO 10 mg/kg, MXD 0.2 mg/kg)
[13] = Day 6 post-treatment, subcutaneous (CLO 5 mg/kg, MXD 0.2 mg/kg)
[14] = Day 10 post-treatment, oral (CLO 10 mg/kg, MXD 0.2 mg/kg)
[15] = Day 13 post-treatment, oral (CLO 10 mg/kg, MXD 0.2 mg/kg)
[16] = Day 13 post-treatment, subcutaneous (CLO 5 mg/kg, MXD 0.2 mg/kg)
[17] = Day 22 post-treatment, oral (CLO 10 mg/kg, MXD 0.2 mg/kg)
[18] = Day 22 post-treatment, subcutaneous (CLO 5 mg/kg, MXD 0.2 mg/kg)
[19] = Day 28 post-treatment, oral (CLO 10 mg/kg, MXD 0.2 mg/kg)
[20] = Day 28 post-treatment, subcutaneous (CLO 5 mg/kg, MXD 0.2 mg/kg)
[21] = 22 days post-treatment, subcutaneous
[22] = CLO co-administered with MXD by the sc route vs CLO alone, P < 0.05
[23] = CLO 10 mg/kg oral alone (CLOoral)
[24] = 28 days post-treatment, subcutaneous

| Compound | Quantified in plasma up to ([1]; post oral treatment) | Quantified in plasma up to ([1]; post sc treatment) | Nematode egg counts (mean) [3, 10] | Nematode egg counts (mean) [3, 11] | Nematode egg counts (mean) [3, 12] | Nematode egg counts (mean) [3, 13] | Nematode egg counts (mean) [3, 14] | Efficacy (%) [CI] (FECRT) [3, 15] | Nematode egg counts (mean) [3, 15] | Efficacy (%) [CI] (FECRT) [3, 16] | Nematode egg counts (mean) [3, 16] | Efficacy (%) [CI] (FECRT) [3, 17] | Nematode egg counts (mean) [3, 17] | Efficacy (%) [CI] (FECRT) [3, 18] | Nematode egg counts (mean) [3, 18] | Efficacy (%) [CI] (FECRT) [3, 19] | Nematode egg counts (mean) [3, 19] [epg] | Efficacy (%) [CI] (FECRT) [3, 20] | Nematode egg counts (mean) [3, 20] [epg] | Fate of Nematodirus spp., Oesphagostomum spp. and Trichuris ovis [5] | other results |
| --- | --- | --- | --- | --- | --- | --- | --- | --- | --- | --- | --- | --- | --- | --- | --- | --- | --- | --- | --- | --- | --- |
| CO/N=C1\C[C@]2(C[C@@H]3C[C@@H](C/C=C(\C)C[C@@H](C)/C=C/C=C4\CO[C@@H]5[C@H](O)C(C)=C[C@@H](C(=O)O3)[C@]45O)O2)O[C@H](/C(C)=C/C(C)C)[C@H]1C [MXD, moxidectin] | ≤ 25 days | up to 28 days | 240 ^ab epg | 150 ^ab epg | 340 ^ab epg | 250^a epg | 530 ^bc epg | 80 [62–89] % | 1140 ^b epg | 92 [85–96] % | 430 ^b epg | 82 [53–93] % | 888 ^b epg | 80 [61–90] % | 975 ^b epg | 61 [6–84] % | 1525 | 74 [38–89] % | 1013 | efficiently eliminated | AUC0-LOQ after the oral treatment as share of that after the sc treatment ([1]; MXD 0.2 mg/kg oral vs sc): 33%; Dose excreted unchanged in the faeces [2]: 90%; Interaction with BCRP [4]: identified as a BCRP substrate; Adverse events [6]: No adverse events were observed; Efficacy (%) (Haemoncus spp.; 13 days post-treatment, oral): 100%; Efficacy (%) (Haemoncus spp.; 22 days post-treatment, oral): 100%; Efficacy (%) (Haemoncus spp.; [21]): 100%; Efficacy (%) (Haemoncus spp.; 28 days post-treatment, oral): 100%; Efficacy (%) ([7]; 13 days post-treatment, oral): 0%; Efficacy (%) ([7]; 22 days post-treatment, oral): 0%; Efficacy (%) [7, 21]: 0%; Efficacy (%) ([7]; 28 days post-treatment, oral): 0%; Interaction with mammalian P-gp (P-gp): much weaker compared with ivermectin; Efficacies of single dose (H. contortus population): above 85%; Efficacy ([8]; oral treatment): 91.1%; Efficacy ([8]; sc injection): 55.5%; Protection against reinfection up to (susceptible H. contortus; ref Kerboeuf et al., 1995): ≤ 35 days |
| Cc1cc(C(C#N)c2ccc(Cl)cc2)c(Cl)cc1NC(=O)c1cc(I)cc(I)c1O (centres unmarked) [CLO, closantel] | up to 28 days | up to 28 days | 630 ^b epg | 790 ^b epg | 550 ^b epg | 530 ^b epg | 770^c epg | 84 [71–91] % | 890 ^b epg | 85 [72–92] % | 830 ^b epg | 83 [73–89] % | 850 ^b epg | 82 [67–91] % | 863 ^b epg | 66 [36–82] % | 1350 | 84 [57–94] % | 650 | survive | Longer MRT after co-administration [1, 22]: 42%; Longer T½el after co-administration [1, 22]: 39%; Plasma drug exposure (AUC0-LOQ) lower after oral than after sc treatment ([1]; CLO oral 10 mg/kg vs sc 5 mg/kg, P < 0.05): 34%; AUC0-LOQ ([1]; CLO 5 mg/kg sc alone (CLOSC)): 1570 ± 419^ab μg.d/mL; AUC0-∞ ([1]; CLO 5 mg/kg sc alone (CLOSC)): 2231 ± 662^ab μg.d/mL; AUC0-LOQ [1, 23]: 1042 ± 170^c μg.d/mL; AUC0-∞ [1, 23]: 1438 ± 367^b μg.d/mL; Efficacy (FECRT) ([3]; 13 days post-treatment, drug alone, over the sc and oral treatments): 84 to 85%; Adverse events [6]: No adverse events were observed; Efficacy (%) (Haemoncus spp.; 22 days post-treatment, oral): 4%; Efficacy (%) (Haemoncus spp.; [21]): 0%; Efficacy (%) (Haemoncus spp.; 28 days post-treatment, oral): 9%; Efficacy (%) (Haemoncus spp.; [24]): 1%; Biodegradation by the ruminal fluid [9]: not exposed to any significant biodegradation; Efficacy (%) ([7]; 22 days post-treatment, oral): 96%; Efficacy (%) [7, 21]: 100%; Efficacy (%) [7, 24]: 99%; Binding to plasma proteins (plasma proteins): > 99%; Efficacies of single dose (H. contortus population): above 85%; Protection against reinfection up to (susceptible H. contortus; ref Hall et al., 1981): up to 28 days |
